In paper PMC3606642 (Journal of natural products, 2012):
“Also recorded” adds a separate entry of the source.

Test system: heat shock protein 70 (HSP70)
Assay: Western blot analysis of HSP70 expression in U251 cells
Format: cell-based, human
Conditions: for Stress response (heat shock effect and oxidative stress effect) following treatment: effect abrogated by N-acetyl-cysteine; for HSP70 total cell expression (western blot): 5 μM, 24 h post-treatment
Summary of the method: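 U251 glioblastoma cells were grown in DMEM with 10% FBS and 1% penicillin/streptomycin at 37 °C and 5% CO2, plated sub-confluent and grown overnight. They were treated with test compound at 0, 0.1, 0.5, 1 and 5 μM for 24 h. Lysate proteins were quantified, run on SDS–PAGE, transferred to nitrocellulose and probed with anti-HSP70 (1:1000), with actin (1:50,000) as loading control and HRP secondaries (1:5000).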

## C=C1C(=O)O[C@@H]2C[C@@]1(C)OC[C@H]2[C@H]1CC[C@H]2[C@@H]3C[C@@H](O)[C@@]45C[C@H]4CC(=O)[C@]5(C)[C@H]3CC[C@]12C [Compound 1, (20R,22R,24R)-21,24-epoxy-3α,5α-cyclo-1-oxowitha-25(27)-enolide]
  Stress response (heat shock effect and oxidative stress effect) following treatment: do not exhibit this stress response

## C=C1C(=O)O[C@@H]2C[C@]1(C)OC[C@H]2[C@H]1CC[C@H]2[C@@H]3CC=C4CC=CC(=O)[C@]4(C)[C@H]3C[C@@H](O)[C@]12C [Compound 2, (20R,22R,24R)-21,24-epoxy-12β-hydroxy-1-oxowitha-2,25,25(27)-trienolide]
  HSP70 total cell expression (western blot): upregulation was observed; also recorded: markedly upregulated
  Stress response (heat shock effect and oxidative stress effect) following treatment: observed

## C=C1C(=O)O[C@@H]2C[C@]1(C)OC[C@H]2[C@H]1CC[C@H]2[C@@H]3CC=C4CC=CC(=O)[C@]4(C)[C@H]3CC[C@]12C [Compound 3, withametelin]
  HSP70 total cell expression (western blot): upregulation was observed; also recorded: markedly upregulated
  Stress response (heat shock effect and oxidative stress effect) following treatment: observed

## C=C1C(=O)O[C@@H]2C[C@]1(C)OC[C@H]2[C@H]1CC[C@H]2[C@@H]3C[C@@H](O)[C@@]4(O)CC=CC(=O)[C@]4(C)[C@H]3CC[C@]12C [Compound 4, withametelin O]
  Stress response (heat shock effect and oxidative stress effect) following treatment: do not exhibit this stress response

## C=C1C(=O)O[C@@H]2C[C@]1(C)OC[C@H]2[C@H]1CC[C@H]2[C@@H]3C[C@H]4O[C@]45CC=CC(=O)[C@]5(C)[C@H]3CC[C@]12C [Compound 5, withametelin F]
  HSP70 total cell expression (western blot): upregulation was observed; also recorded: markedly upregulated
  Stress response (heat shock effect and oxidative stress effect) following treatment: observed
